The results in this text go back to ChEMBL document CHEMBL4376901, “Azo-PROTAC: Novel Light-Controlled Small-Molecule Tool for Protein Knockdown” (J Med Chem, 2020).

In general, EC50 refers to the concentration needed to bring the measured effect to its halfway point. As a reminder, the IC50 is the concentration that inhibits the measured activity by half.

Activity calls are given as the source filed them. The rule behind the calls is not given here. Some results are limits rather than exact numbers.

The test system of data set [1] is MCF7. Nature of the data set: Cytotoxicity against human MCF7 cells assessed as inhibition of cell viability incubated for 48 hrs by Cell-titer-Glo luminescent cell viability assay. It counts as functional, cell-based.
The target of data set [2] is T1, Protein cereblon/Tyrosine-protein kinase ABL1 (Homo sapiens) (UniProt P00519+Q96SW2). Nature of the data set: Protac activity at CRBN/ABL in human K562 cells assessed as reduction in ABL protein levels incubated for 24 hrs followed by exposure to UV-C light every 4 hrs by Western blot analysis. The format is cell-based. The gist of the method: (§1)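 K562 cells were treated with the trans form for 24 h, then moved to fresh medium and split into two groups. One group was exposed to UV-C light every 4 h and harvested. The control group was harvested without irradiation at 0, 4, 8, 12, 16 and 24 h. Proteins were read by Western blot.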
T1 sequence (P00519 whole entry, looked up): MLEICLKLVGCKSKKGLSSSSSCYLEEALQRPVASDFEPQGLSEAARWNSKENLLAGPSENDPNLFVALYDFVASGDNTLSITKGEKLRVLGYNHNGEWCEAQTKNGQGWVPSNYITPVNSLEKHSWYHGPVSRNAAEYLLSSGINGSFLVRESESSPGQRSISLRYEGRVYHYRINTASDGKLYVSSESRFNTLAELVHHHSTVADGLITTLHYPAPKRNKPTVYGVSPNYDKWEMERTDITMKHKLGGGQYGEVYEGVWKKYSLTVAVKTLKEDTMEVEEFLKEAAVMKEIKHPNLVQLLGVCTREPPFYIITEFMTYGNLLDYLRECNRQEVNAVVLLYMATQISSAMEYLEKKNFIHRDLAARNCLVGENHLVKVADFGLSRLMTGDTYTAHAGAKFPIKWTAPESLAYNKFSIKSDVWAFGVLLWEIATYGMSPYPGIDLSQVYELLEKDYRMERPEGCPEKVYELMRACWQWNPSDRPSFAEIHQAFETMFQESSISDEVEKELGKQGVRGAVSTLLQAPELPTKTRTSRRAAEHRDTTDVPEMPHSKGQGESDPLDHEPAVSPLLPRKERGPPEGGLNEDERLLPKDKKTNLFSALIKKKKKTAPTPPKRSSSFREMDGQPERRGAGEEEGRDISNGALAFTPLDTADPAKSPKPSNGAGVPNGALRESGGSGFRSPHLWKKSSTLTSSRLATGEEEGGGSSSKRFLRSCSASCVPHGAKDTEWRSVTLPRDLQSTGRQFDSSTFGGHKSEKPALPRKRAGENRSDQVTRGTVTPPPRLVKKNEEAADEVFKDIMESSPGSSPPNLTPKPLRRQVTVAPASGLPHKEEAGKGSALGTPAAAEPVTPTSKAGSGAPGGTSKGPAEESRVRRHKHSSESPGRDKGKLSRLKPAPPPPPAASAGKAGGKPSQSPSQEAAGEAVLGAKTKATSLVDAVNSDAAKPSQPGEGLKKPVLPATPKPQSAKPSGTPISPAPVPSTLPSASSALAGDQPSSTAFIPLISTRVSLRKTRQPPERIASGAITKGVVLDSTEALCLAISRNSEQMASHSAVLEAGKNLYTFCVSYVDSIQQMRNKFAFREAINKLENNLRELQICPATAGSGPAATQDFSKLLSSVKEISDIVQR
T1 sequence (Q96SW2 whole entry, looked up): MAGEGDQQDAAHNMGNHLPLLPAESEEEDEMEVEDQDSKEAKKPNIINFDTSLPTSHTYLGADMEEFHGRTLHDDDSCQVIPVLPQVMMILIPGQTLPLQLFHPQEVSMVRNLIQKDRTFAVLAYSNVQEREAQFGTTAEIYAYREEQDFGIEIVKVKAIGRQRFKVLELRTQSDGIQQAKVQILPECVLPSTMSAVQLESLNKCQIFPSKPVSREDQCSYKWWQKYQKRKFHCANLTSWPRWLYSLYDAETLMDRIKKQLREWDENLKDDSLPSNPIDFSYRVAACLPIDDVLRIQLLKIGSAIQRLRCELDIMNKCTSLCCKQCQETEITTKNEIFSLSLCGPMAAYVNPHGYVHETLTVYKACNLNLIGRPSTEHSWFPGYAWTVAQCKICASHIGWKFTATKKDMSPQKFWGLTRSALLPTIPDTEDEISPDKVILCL
In general terms: A western blot detects proteins with antibodies after separation by electrophoresis.

In data set [3] the target is T2, Protein cereblon/Tyrosine-protein kinase ABL1/Breakpoint cluster region protein (Homo sapiens) (UniProt P00519+P11274+Q96SW2). Nature of the data set: Protac activity at CRBN/BCR-ABL in human K562 cells assessed as reduction in BCR-ABL protein levels at 100 nM incubated for 24 hrs by Western blot analysis.
T2 sequence (P00519 whole entry, looked up): as the sequence (P00519 whole entry, looked up) above
T2 sequence (P11274 whole entry, looked up): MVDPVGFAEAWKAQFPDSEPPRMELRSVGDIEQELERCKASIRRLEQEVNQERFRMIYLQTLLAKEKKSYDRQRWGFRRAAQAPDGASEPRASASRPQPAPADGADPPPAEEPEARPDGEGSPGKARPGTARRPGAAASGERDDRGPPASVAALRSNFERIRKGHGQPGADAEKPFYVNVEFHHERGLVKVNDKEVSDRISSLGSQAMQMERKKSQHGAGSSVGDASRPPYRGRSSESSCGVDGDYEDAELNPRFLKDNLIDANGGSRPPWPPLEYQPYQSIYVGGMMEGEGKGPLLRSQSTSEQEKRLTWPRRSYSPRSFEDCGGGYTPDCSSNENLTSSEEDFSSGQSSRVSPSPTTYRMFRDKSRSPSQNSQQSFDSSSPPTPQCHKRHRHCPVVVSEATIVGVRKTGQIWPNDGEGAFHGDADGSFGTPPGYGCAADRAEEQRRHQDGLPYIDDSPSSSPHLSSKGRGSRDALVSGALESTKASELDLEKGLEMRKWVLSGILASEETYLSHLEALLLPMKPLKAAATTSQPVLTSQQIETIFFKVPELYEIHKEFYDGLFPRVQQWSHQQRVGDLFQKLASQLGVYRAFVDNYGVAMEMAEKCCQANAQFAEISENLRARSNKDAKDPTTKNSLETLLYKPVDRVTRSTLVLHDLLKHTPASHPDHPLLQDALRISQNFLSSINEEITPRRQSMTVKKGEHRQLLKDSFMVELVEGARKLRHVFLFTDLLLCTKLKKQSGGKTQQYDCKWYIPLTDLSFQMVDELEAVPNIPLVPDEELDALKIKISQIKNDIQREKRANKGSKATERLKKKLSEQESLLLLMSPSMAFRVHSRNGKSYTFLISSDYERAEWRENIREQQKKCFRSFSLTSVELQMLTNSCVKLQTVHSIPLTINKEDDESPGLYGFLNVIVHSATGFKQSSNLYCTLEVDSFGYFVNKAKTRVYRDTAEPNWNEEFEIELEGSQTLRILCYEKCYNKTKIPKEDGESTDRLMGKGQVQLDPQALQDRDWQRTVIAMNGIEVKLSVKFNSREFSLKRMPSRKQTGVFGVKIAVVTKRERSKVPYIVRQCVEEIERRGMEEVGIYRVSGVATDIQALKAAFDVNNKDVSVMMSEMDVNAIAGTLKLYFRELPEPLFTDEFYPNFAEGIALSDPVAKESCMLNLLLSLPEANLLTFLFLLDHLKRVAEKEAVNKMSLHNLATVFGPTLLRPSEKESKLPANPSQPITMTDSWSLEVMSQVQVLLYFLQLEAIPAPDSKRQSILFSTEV
T2 sequence (Q96SW2 whole entry, looked up): as the sequence (Q96SW2 whole entry, looked up) above
Data set [4] deals with T1, Protein cereblon/Tyrosine-protein kinase ABL1 (Homo sapiens). Nature of the data set: Protac activity at CRBN/ABL in human K562 cells assessed as reduction in ABL protein levels at 250 nM incubated for 4 hrs by Western blot analysis. The format is cell-based. The gist of the method:
(§2)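 Time-course in K562 cells at a fixed 250 nM PROTAC, run separately with the trans and cis forms. Cells were harvested at several time points. BCR-ABL and ABL protein levels were read by Western blot.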

Data set [5] in a line: Drug metabolism assessed as photoisomerization to cis-isomer after exposure to UV-C light and measured up to 120 mins by UV-visible absorption spectra analysis.
Data set [6] concerns the target T2, Protein cereblon/Tyrosine-protein kinase ABL1/Breakpoint cluster region protein (Homo sapiens). Nature of the data set: Protac activity at CRBN/BCR-ABL in human K562 cells assessed as reduction in BCR-ABL protein levels incubated for 24 hrs followed by exposure to white light up to 24 hrs hrs by Western blot analysis. The format is cell-based. The gist of the method: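 Cells were preincubated with the cis form while shielded from light, then moved to fresh medium and exposed to visible light. BCR-ABL was followed over time by Western blot.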

For data set [7], the target named is T1, Protein cereblon/Tyrosine-protein kinase ABL1 (Homo sapiens). Briefly: Protac activity at CRBN/ABL in human K562 cells assessed as reduction in ABL protein levels pre-treated with ABL inhibitor dasatinib followed by compound addition at 250 nM incubated for 24 hrs by Western blot analysis. The format is cell-based.
Data set [8] deals with K562. Briefly: Cytotoxicity against human K562 cells assessed as inhibition of cell viability incubated for 48 hrs by Cell-titer-Glo luminescent cell viability assay. The format is functional, cell-based. The conditions noted are these: K562, 48 h.
In data set [9] the target is T1, Protein cereblon/Tyrosine-protein kinase ABL1 (Homo sapiens). Briefly: Protac activity at CRBN/ABL in human K562 cells assessed as reduction in ABL protein levels pre-treated with NEDD8-activating enzyme (NAE) inhibitor MLN4924 followed by compound addition at 250 nM incubated for 24 hrs by Western blot analysis. The format is cell-based.
Data set [10] addresses T2, Protein cereblon/Tyrosine-protein kinase ABL1/Breakpoint cluster region protein (Homo sapiens). Nature of the data set: Protac activity at CRBN/BCR-ABL in human K562 cells assessed as reduction in BCR-ABL protein levels pre-treated with lenalidomide followed by compound addition at 250 nM incubated for 24 hrs by Western blot analysis. It counts as cell-based.
Data set [11] deals with K562. Briefly: Antiproliferative activity against human K562 cells assessed as inhibition of cell proliferation incubated for 48 hrs by CCK8 assay. The format is functional, cell-based. The settings on record: K562, 48 h. On the technique in general: Tetrazolium assays rely on reduction of a dye to a coloured formazan, in cell work by metabolically active cells.
Data set [12] concerns A549. Briefly: Cytotoxicity against human A549 cells assessed as inhibition of cell viability incubated for 48 hrs by Cell-titer-Glo luminescent cell viability assay. The format is functional, cell-based.
The test system of data set [13] is HCT-116. Nature of the data set: Cytotoxicity against human HCT116 cells assessed as inhibition of cell viability incubated for 48 hrs by Cell-titer-Glo luminescent cell viability assay. The format is functional, cell-based.
The target of data set [14] is T2, Protein cereblon/Tyrosine-protein kinase ABL1/Breakpoint cluster region protein (Homo sapiens). Nature of the data set: Protac activity at CRBN/BCR-ABL in human K562 cells assessed as reduction in BCR-ABL protein levels pre-treated with ABL inhibitor dasatinib followed by compound addition at 250 nM incubated for 24 hrs by Western blot analysis. The format is cell-based.

Data set [15] concerns the target T1, Protein cereblon/Tyrosine-protein kinase ABL1 (Homo sapiens). Nature of the data set: Protac activity at CRBN/ABL in human K562 cells assessed as reduction in ABL protein levels incubated for 24 hrs by Western blot analysis.
A short description of data set [16]: Half life for spontaneous thermal relaxation under dark condition at 25 degC. It counts as physicochemical.
In data set [17] the target is T2, Protein cereblon/Tyrosine-protein kinase ABL1/Breakpoint cluster region protein (Homo sapiens). Briefly: Protac activity at CRBN/BCR-ABL in human K562 cells assessed as reduction in BCR-ABL protein levels incubated for 24 hrs by Western blot analysis.
Data set [18] concerns K562. Briefly: Effect on ABL gene expression in human K562 cells at 50 to 500 nM incubated for 36 hrs by RT-qPCR analysis. The settings on record: k562, 36 h, 0.5 µM. The format is ADME, cell-based. (Real-time PCR tracks product formation cycle by cycle.)
The target in data set [19] is T2, Protein cereblon/Tyrosine-protein kinase ABL1/Breakpoint cluster region protein (Homo sapiens). Nature of the data set: Protac activity at CRBN/BCR-ABL in human K562 cells assessed as reduction in BCR-ABL protein levels at 250 nM incubated for 4 hrs by Western blot analysis. The format is cell-based. The settings on record: in the assay text read “10 hrs” for “4 hrs”. Summed up: as §2

Data set [20] concerns the target T1, Protein cereblon/Tyrosine-protein kinase ABL1 (Homo sapiens). Briefly: Protac activity at CRBN/ABL in human K562 cells assessed as reduction in ABL protein levels at 100 nM incubated for 24 hrs by Western blot analysis.
A short description of data set [21]: Drug metabolism assessed as photoisomerization to cis-isomer after exposure to white light light up to 240 mins by UV-visible absorption spectra analysis.
In data set [22] the target is T2, Protein cereblon/Tyrosine-protein kinase ABL1/Breakpoint cluster region protein (Homo sapiens). Briefly: Protac activity at CRBN/BCR-ABL in human K562 cells assessed as reduction in BCR-ABL protein levels at 250 nM incubated for 10 hrs by Western blot analysis. It counts as cell-based. The gist of the method:
as §2

The target is the same in data set [23]. Briefly: Protac activity at CRBN/BCR-ABL in human K562 cells assessed as reduction in BCR-ABL protein levels incubated for 24 hrs followed by exposure to UV-C light every 4 hrs by Western blot analysis. It counts as cell-based. Summed up: as §1
Data set [24] has as its target T1, Protein cereblon/Tyrosine-protein kinase ABL1 (Homo sapiens). Briefly: Protac activity at CRBN/ABL in human K562 cells assessed as reduction in ABL protein levels pre-treated with lenalidomide followed by compound addition at 250 nM incubated for 24 hrs by Western blot analysis. It counts as cell-based.
A short description of data set [25]: Drug metabolism assessed as photoisomerization to cis-isomer after exposure to UV-C light and measured after 1 hr by UV-visible absorption spectra analysis.
Data set [26] in a line: Stability in presence of 20 mM of GSH reduced in DMSO/PBS buffer (1:1) solution incubated for 48 hrs. It counts as physicochemical.
For data set [27], the target named is T1, Protein cereblon/Tyrosine-protein kinase ABL1 (Homo sapiens). Nature of the data set: Protac activity at CRBN/ABL in human K562 cells assessed as reduction in ABL protein levels at 250 nM incubated for 32 hrs by Western blot analysis. It counts as cell-based. Also on record: scale not given: the % may be the effect or the level left. The gist of the method: as §2

Data set [28] has the same target. Briefly: Protac activity at CRBN/ABL in human K562 cells assessed as reduction in ABL protein levels at 250 nM incubated for 10 hrs by Western blot analysis. It counts as cell-based. Summed up:
as §2

The target is the same in data set [29]. Nature of the data set: Protac activity at CRBN/ABL in human K562 cells assessed as reduction in ABL protein levels incubated for 24 hrs followed by exposure to white light up to 24 hrs by Western blot analysis. The format is cell-based.
Data set [30] concerns the target T2, Protein cereblon/Tyrosine-protein kinase ABL1/Breakpoint cluster region protein (Homo sapiens). Briefly: Protac activity at CRBN/BCR-ABL in human K562 cells assessed as reduction in BCR-ABL protein levels pre-treated with NEDD8-activating enzyme (NAE) inhibitor MLN4924 followed by compound addition at 250 nM incubated for 24 hrs by Western blot analysis. The format is cell-based.

The target is the same in data set [31]. Nature of the data set: Protac activity at CRBN/BCR-ABL in human K562 cells assessed as reduction in BCR-ABL protein levels at 250 nM incubated for 32 hrs by Western blot analysis. The format is cell-based. Also noted: scale not given: the % may be the effect or the level left. The gist of the method:
as §2

Data set [32] has the same target. Briefly: Protac activity at CRBN/BCR-ABL in human K562 cells assessed as reduction in BCR-ABL protein levels at 50 to 250 nM incubated for 24 hrs by Western blot analysis. The format is cell-based. The gist of the method:
(§3)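 K562 cells were exposed for 24 h to a concentration gradient of the trans or cis form. BCR-ABL and ABL protein levels were assessed by Western blot in a dose-effect design.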

Data set [33] deals with T1, Protein cereblon/Tyrosine-protein kinase ABL1 (Homo sapiens). Briefly: Protac activity at CRBN/ABL in human K562 cells assessed as reduction in ABL protein levels at 50 to 250 nM incubated for 24 hrs by Western blot analysis. It counts as cell-based. Summed up: as §3
For data set [34], the target named is T2, Protein cereblon/Tyrosine-protein kinase ABL1/Breakpoint cluster region protein (Homo sapiens). Nature of the data set: Protac activity at CRBN/BCR-ABL in human K562 cells assessed as reduction in BCR-ABL protein levels at 500 nM incubated for 24 hrs by Western blot analysis.
Data set [35] addresses T1, Protein cereblon/Tyrosine-protein kinase ABL1 (Homo sapiens). Nature of the data set: Protac activity at CRBN/ABL in human K562 cells assessed as reduction in ABL protein levels at 500 nM incubated for 24 hrs by Western blot analysis.

`Cc1nc(Nc2ncc(C(=O)Nc3c(C)cccc3Cl)s2)cc(N2CCN(CCCCOc3ccc(/N=N/c4ccc(C(=O)Nc5cccc6c5CN(C5CCC(=O)NC5=O)C6=O)cc4)cc3)CC2)n1` (stereo unspecified): the result in [1], in [2], in data set [7], in [9], in data set [10] and in data set [12] was inactive. In addition, the result in data set [13], in data set [14], in data set [23], in data set [24] and in data set [30] was inactive. The result in data set [3], in data set [4], in [6], in data set [19], in [20] and in data set [22] was Active. For the same molecule, the result in data set [28] and in [29] was Active. The Drug metabolism result in [5], in data set [21] and in data set [25] was “Metabolite detected” each time. The EC50 in data set [8] came to 28 nM. In addition, the IC50 in [11] is 68 nM. Further, the Activity result was “Dose-dependent effect” in [15]; “Dose-dependent effect” in [17]; “Non-Toxic” in data set [18]; over 90% in data set [27]; over 90% in data set [31]. In data set [16], this molecule gave a t1/2 of 10.3 h. Also, the Stability result in [26] was “Stable”.
For the molecule `Cc1nc(Nc2ncc(C(=O)Nc3c(C)cccc3Cl)s2)cc(N2CCN(CCOc3ccc(/N=N/c4ccc(C(=O)Nc5cccc6c5CN(C5CCC(=O)NC5=O)C6=O)cc4)cc3)CC2)n1` (stereo unspecified), the result in data set [3] and in data set [20] was Active.
On to `Cc1nc(Nc2ncc(C(=O)Nc3c(C)cccc3Cl)s2)cc(N2CCN(CCCCOc3ccc(/N=N/c4ccc(C(=O)Nc5cccc6c5CN(C5CCC(=O)N(C)C5=O)C6=O)cc4)cc3)CC2)n1` (single isomer, unassigned; (-)), for which the outcome in data set [32] and in data set [33] was inactive.
In the case of `Cc1nc(Nc2ncc(C(=O)Nc3c(C)cccc3Cl)s2)cc(N2CCN(CCCCOc3ccc(/N=N\c4ccc(C(=O)Nc5cccc6c5CN(C5CCC(=O)NC5=O)C6=O)cc4)cc3)CC2)n1` (stereo unspecified), the outcome in data set [34], in [35], in [27] and in data set [31] was inactive. Moreover, the Activity result in data set [6] (TDE = time-dependent effect) and in data set [29] (TDE = time-dependent effect) was “Tde” each time.
